In ChEMBL document CHEMBL1125796, “Antitumor properties of 2(1H)-pyrimidinone riboside (zebularine) and its fluorinated analogues” (1991):
Values joined by “and” are separate entries in the source; they are usually repeats but may differ in a detail not shown here. Equal values may be shown once.

Columns and labels:
Mus musculus [1] = assay: Percent increase in life span of drug-treated mice relative to tumored, vehicle treated controls at a dose of 200 mg/kg ip.; assay type: functional; conditions: for ILS at 200 mg/kg: Mus musculus, ip
How it was run: (§1)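 Tumors implanted day 0: B16 melanoma as 0.5 mL of 1:10 brei into BDF1 mice; L1210 or P388 leukemia as 10^6 cells into CDF1 mice, ip or sc. Drug was given in physiologic saline by ip or oral route, QD 1-9. %ILS was calculated against saline-treated tumored controls, with body-weight change difference as the toxicity read-out. Six mice per dose in most experiments.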

Mus musculus [2] = assay: Percent increase in life span of drug-treated mice relative to tumored, vehicle treated controls at a dose of 400 mg/kg ip.; assay type: functional; how it was run: as §1
Mus musculus [3] = assay: Percent increase in life span of drug-treated mice relative to tumored, vehicle treated controls at a dose of 800 mg/kg ip.; assay type: functional; how it was run: as §1
Mus musculus [4] = assay: Antitumor activity against L1210 tumor in mice, at a dose of 400 mg/kg per ip administration.; assay type: functional; conditions: route intraperitoneal
How it was run: (§2)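 Tumors implanted ip on day 0: B16 melanoma (0.5 mL of 1:10 brei) in BDF1 mice, and L1210 or P388 leukemia (10^6 cells) in CDF1 mice. Compound was given ip in physiologic saline daily on days 1–9. Read-out was % increase in life span versus vehicle-treated tumored controls, with body-weight change difference also recorded. Six mice per dose, three in some P388 groups.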

Mus musculus [5] = assay: Antitumor activity against L1210 tumor in mice, at a dose of 800 mg/kg per ip administration.; assay type: functional; conditions: route intraperitoneal; how it was run: as §2
Mus musculus [6] = assay: Antitumor activity against L1210 ttumor in mice, at a dose of 200 mg/kg per ip administration.; assay type: functional; conditions: route intraperitoneal; how it was run: as §2
Mus musculus [7] = assay: Percent increase in life span of drug-treated mice relative to tumored, vehicle treated controls at a dose of 3.75 mg/kg ip.; assay type: functional; how it was run: as §1
Mus musculus [8] = assay: Percent increase in life span of drug-treated mice relative to tumored, vehicle treated controls at a dose of 0.68 mg/kg ip.; assay type: functional; how it was run: as §1
Mus musculus [9] = assay: Percent increase in life span of drug-treated mice relative to tumored, vehicle treated controls at a dose of 1.11 mg/kg ip.; assay type: functional; how it was run: as §1
Mus musculus [10] = assay: Percent increase in life span of drug-treated mice relative to tumored, vehicle treated controls at a dose of 1.25 mg/kg ip.; assay type: functional; how it was run: as §1
Mus musculus [11] = assay: Percent increase in life span of drug-treated mice relative to tumored, vehicle treated controls at a dose of 1.67 mg/kg ip.; assay type: functional; how it was run: as §1
Mus musculus [12] = assay: Antitumor activity against P388 tumor in mice, at a dose of 3.75 mg/kg per ip administration.; assay type: functional; conditions: route intraperitoneal; how it was run: as §2
Mus musculus [13] = assay: Antitumor activity against L1210 tumor in mice, at a dose of 1.25 mg/kg per ip administration.; assay type: functional; conditions: route intraperitoneal; how it was run: as §2
Mus musculus [14] = assay: Antitumor activity against L1210 tumor in mice, at a dose of 2.5 mg/kg per ip administration.; assay type: functional; conditions: route intraperitoneal; how it was run: as §2
Mus musculus [15] = assay: Antitumor activity against L1210 tumor in mice, at a dose of 1.67 mg/kg per ip administration.; assay type: functional; conditions: route intraperitoneal; how it was run: as §2
Mus musculus [16] = assay: Antitumor activity against P388 tumor in mice, at a dose of 1.11 mg/kg per ip administration.; assay type: functional; conditions: route intraperitoneal; how it was run: as §2
Mus musculus [17] = assay: Antitumor activity against P388 tumor in mice, at a dose of 1.67 mg/kg per ip administration.; assay type: functional; conditions: route intraperitoneal; how it was run: as §2
Mus musculus [18] = assay: Antitumor activity against L1210 tumor in mice, at a dose of 0.68 mg/kg per ip administration.; assay type: functional; conditions: route intraperitoneal; how it was run: as §2
Mus musculus [19] = assay: Antitumor activity against L1210 tumor in mice, at a dose of 1.11 mg/kg per ip administration.; assay type: functional; conditions: route intraperitoneal; how it was run: as §2
Mus musculus [20] = assay: Antitumor activity against P388 tumor in mice, at a dose of 2.5 mg/kg per ip administration.; assay type: functional; conditions: route intraperitoneal; how it was run: as §2
Mus musculus [21] = assay: Percent increase in life span of drug-treated mice relative to tumored, vehicle treated controls at a dose of 2.5 mg/kg ip.; assay type: functional; how it was run: as §1
Mus musculus [22] = assay: Percent increase in life span of drug-treated mice relative to tumored, vehicle treated controls at a dose of 500 mg/kg oral treatment; assay type: functional
How it was run: (§3)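 CDF1 mice were implanted ip with 10^6 L1210 cells on day 0. Oral treatment was given on day 1 only, 24 h after implantation. In combinations, the deaminase inhibitor was given as two 250 mg/kg doses 30 min apart, as one dose immediately before ara-C, or as half the dose 30 min before and half immediately after ara-C. %ILS was calculated versus vehicle-treated tumored controls.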

Mus musculus [23] = assay: Percent increase in life span of drug-treated mice relative to tumored, vehicle treated controls at a dose of 500 mg/kg orally in the presence of 500 mg/kg of zebularine.; assay type: functional; conditions: po; how it was run: as §3
Mus musculus [24] = assay: Percent increase in life span of drug-treated mice relative to tumored, vehicle treated controls at a dose of 100 mg/kg oral treatment; assay type: functional; how it was run: as §3
Mus musculus [25] = assay: Antitumor activity against L1210 tumor in mice, at a dose of 500 mg/kg peroral administration in the presence of 100 mg/kg of zebularine.; assay type: functional
Mus musculus [26] = assay: Antitumor activity against L1210 tumor in mice, at a dose of 500 mg/kg peroral administration in the presence of 10 mg/kg of zebularine.; assay type: functional
Mus musculus [27] = assay: Antitumor activity against L1210 tumor in mice, at a dose of 500 mg/kg peroral administration.; assay type: functional; conditions: route oral
How it was run: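 CDF1 mice received L1210 leukemia ip. Treatment was oral on day 1 only, 24 h after implantation, with ara-C at 500 mg/kg. Zebularine was given as a single dose immediately before ara-C, or as divided doses (e.g. 2 × 250 mg/kg 30 min apart, or half 30 min before and half immediately after). Read-out was % increase in life span.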

Mus musculus [28] = assay: Percent increase in life span of drug-treated mice relative to tumored, vehicle treated controls at a dose of 3.13 mg/kg ip.; assay type: functional; how it was run: as §1
Mus musculus [29] = assay: Percent increase in life span of drug-treated mice relative to tumored, vehicle treated controls at a dose of 6.25 mg/kg ip.; assay type: functional; how it was run: as §1
Mus musculus [30] = assay: Percent increase in life span of drug-treated mice relative to tumored, vehicle treated controls at a dose of 600 mg/kg ip.; assay type: functional; how it was run: as §1
Mus musculus [31] = assay: Antitumor activity against P388 tumor in mice, at a dose of 200 mg/kg per ip administration.; assay type: functional; conditions: route intraperitoneal; how it was run: as §2
Mus musculus [32] = assay: (§4) Antitumor activity against P388 tumor in mice, at a dose of 400 mg/kg per ip administration.; assay type: functional; conditions: route intraperitoneal; how it was run: as §2
Mus musculus [33] = assay: Antitumor activity against P388 tumor in mice, at a dose of 600 mg/kg per ip administration.; assay type: functional; conditions: route intraperitoneal; how it was run: as §2
Mus musculus [34] = assay: as §4; assay type: functional; conditions: route intraperitoneal; how it was run: as §2; remark: listed apart in the source
Mus musculus [35] = assay: Antitumor activity against ara-c resistance L1210 tumor in mice, at a dose of 200 mg/kg per ip administration.; assay type: functional; conditions: route intraperitoneal
How it was run: (§5)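 An ara-C-resistant L1210 leukemia line (10^6 cells) was implanted ip on day 0 in CDF1 mice. Compound was given ip in physiologic saline daily on days 1–9. Read-out was % increase in life span versus saline-treated tumored controls, plus body-weight change difference.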

Mus musculus [36] = assay: Antitumor activity against ara-c resistance L1210 tumor in mice, at a dose of 400 mg/kg per ip administration.; assay type: functional; conditions: route intraperitoneal; how it was run: as §5
Mus musculus [37] = assay: Antitumor activity against ara-c resistance L1210 tumor in mice, at a dose of 800 mg/kg per ip administration.; assay type: functional; conditions: route intraperitoneal; how it was run: as §5
Mus musculus [38] = assay: Antitumor activity against […] tumor in mice, at a dose of 400 mg/kg per ip administration.; assay type: functional; conditions: route intraperitoneal; how it was run: as §2
Mus musculus [39] = assay: Antitumor activity against B16 tumor in mice, at a dose of 200 mg/kg per ip administration.; assay type: functional; conditions: route intraperitoneal; how it was run: as §2
Mus musculus [40] = assay: Antitumor activity against B16 tumor in mice, at a dose of 400 mg/kg per ip administration.; assay type: functional; conditions: route intraperitoneal; how it was run: as §2
Mus musculus [41] = assay: Antitumor activity against B16 tumor in mice, at a dose of 800 mg/kg per ip administration.; assay type: functional; conditions: route intraperitoneal; how it was run: as §2
Mus musculus [42] = assay: Antitumor activity against L1210 tumor in mice, at a dose of 1600 mg/kg per oral administration.
Mus musculus [43] = assay: Percent increase in life span of drug-treated mice relative to tumored, vehicle treated controls at a dose of 1600 mg/kg orally.; conditions: oral
Mus musculus [44] = assay: Percent increase in life span of drug-treated mice relative to tumored, vehicle treated controls at a dose of 800 mg/kg, ip administration
Mus musculus [45] = assay: Percent increase in life span of drug-treated mice relative to tumored, vehicle treated controls at a dose of 800 mg/kg oral administration

## O=c1ncccn1[C@@H]1O[C@H](CO)[C@@H](O)[C@@H]1F
Mus musculus [1]
  ILS at 200 mg/kg: 31%
Mus musculus [2]; Mus musculus, ip
  ILS at 400 mg/kg: 37%
Mus musculus [3]; Mus musculus, ip
  ILS at 800 mg/kg: 43%
Mus musculus [4]
  Weight change difference: 0 g
Mus musculus [5]
  Weight change difference: 1 g
Mus musculus [6]
  Weight change difference: 1 g

## O=c1ncc(F)cn1C1O[C@H](CO)[C@@H](O)[C@H]1O (some centres undefined)
Mus musculus [7]
  ILS at 3.75 mg/kg: 60%
Mus musculus [8]
  ILS at 0.68 mg/kg: 62%
Mus musculus [9]
  ILS: 75% and 50%
Mus musculus [10]
  ILS at 1.25 mg/kg: 75%
Mus musculus [11]
  ILS: 118% and 45% and 50%
Mus musculus [12]
  Weight change difference: -2 g
Mus musculus [13]
  Weight change difference: 0 g
Mus musculus [14]
  Weight change difference: -1 g and -2 g
Mus musculus [15]
  Weight change difference: -1 g
Mus musculus [16]
  Weight change difference: -1 g
Mus musculus [17]
  Weight change difference: -2 g
Mus musculus [18]
  Weight change difference: 0 g
Mus musculus [19]
  Weight change difference: 0 g
Mus musculus [20]
  Weight change difference: -2 g
Mus musculus [21]
  ILS: 137% [middle of 4 runs]

## Nc1ccn([C@@H]2O[C@H](CO)[C@@H](O)[C@@H]2O)c(=O)n1 [CYTARABINE]
Mus musculus [22]
  ILS: 44% and 74% and 80%
Mus musculus [23]
  ILS at 500 mg/kg: 74%
Mus musculus [24]; 100 mg/kg
  ILS: 68%
Mus musculus [24]; Mus musculus, po
  ILS at 100 mg/kg: 68%
Mus musculus [25]
  Weight change difference: -1 g
Mus musculus [26]
  Weight change difference: -2.2 g
Mus musculus [27]
  Weight change difference: -0.5 g

## OC[C@H]1O[C@@H](n2cnc3cncnc32)[C@H](O)[C@@H]1O [NEBULARINE]
Mus musculus [28]; 3.13 mg/kg
  ILS: 52%
Mus musculus [28]; Mus musculus, ip
  ILS at 3.13 mg/kg: 60%
Mus musculus [29]; 6.25 mg/kg
  ILS: 34%
Mus musculus [29]; Mus musculus, ip
  ILS at 6.25 mg/kg: 40%

## O=c1ncccn1[C@@H]1O[C@H](CO)[C@@H](O)[C@H]1O [ZEBULARINE]
Mus musculus [1]; 200 mg/kg
  ILS: 34% and 25% and 40%
Mus musculus [1]
  ILS at 200 mg/kg: 36%
Mus musculus [2]; 400 mg/kg
  ILS: 66% [middle of 7 runs]
Mus musculus [30]
  ILS at 600 mg/kg: 45%
Mus musculus [3]; 800 mg/kg
  ILS: 77% [middle of 5 runs]
Mus musculus [31]
  Weight change difference: -2 g and -0.7 g
Mus musculus [32]
  Weight change difference: -2.3 g
Mus musculus [33]
  Weight change difference: -1.3 g
Mus musculus [34]
  Weight change difference: -1.2 g
Mus musculus [35]
  Weight change difference: -1.6 g
Mus musculus [36]
  Weight change difference: -1.8 g
Mus musculus [37]
  Weight change difference: -3.4 g
Mus musculus [4]
  Weight change difference: -0.4 g
Mus musculus [5]
  Weight change difference: -2.8 g
Mus musculus [38]
  Weight change difference: -2.1 g
Mus musculus [39]
  Weight change difference: -0.5 g
Mus musculus [40]
  Weight change difference: -0.1 g and -0.2 g
Mus musculus [41]
  Weight change difference: 0 g
Mus musculus [42]
  Weight change difference: -2.3 g
Mus musculus [43]
  ILS at 1600 mg/kg: 112%
Mus musculus [44]
  ILS at 800 mg/kg: 110%
Mus musculus [45]
  ILS at 800 mg/kg: 81%
